In ChEMBL document CHEMBL2440093, “Discovery of 2-aryl-8-hydroxy (or methoxy)-isoquinolin-1(2H)-ones as novel EGFR inhibitor by scaffold hopping” (Bioorg Med Chem, 2013):

Columns and labels:
A-431 = experiment: Antiproliferative activity against human A431 cells after 72 hrs by MTT assay; assay type: functional, cell-based; details: A-431, 72 h
In short: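 A431 cells seeded in 96-well plates and held 24 h at 37 °C before exposure, with cell numbers set so controls stay in exponential growth. Compounds at final 100.0, 10.0, 1.0 and 0.1 μM for 72 h. MTT (5 mg/ml in PBS) added for 4 h, formazan pelleted and dissolved in DMSO, OD 570 nm. Three experiments in triplicate; IC50 from inhibition ratios.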

A549 = experiment: Antiproliferative activity against human A549 cells after 72 hrs by MTT assay; assay type: functional, cell-based; details: A549, 72 h
[1] = target: Epidermal growth factor receptor (Homo sapiens, UniProt P00533); experiment: Inhibition of EGFR in shed membrane vesicles of human A431 cells using poly-Glu-Tyr as substrate after 30 mins by ELISA; assay type: cell membranes, A-431
Sequence of Epidermal growth factor receptor (P00533 whole entry): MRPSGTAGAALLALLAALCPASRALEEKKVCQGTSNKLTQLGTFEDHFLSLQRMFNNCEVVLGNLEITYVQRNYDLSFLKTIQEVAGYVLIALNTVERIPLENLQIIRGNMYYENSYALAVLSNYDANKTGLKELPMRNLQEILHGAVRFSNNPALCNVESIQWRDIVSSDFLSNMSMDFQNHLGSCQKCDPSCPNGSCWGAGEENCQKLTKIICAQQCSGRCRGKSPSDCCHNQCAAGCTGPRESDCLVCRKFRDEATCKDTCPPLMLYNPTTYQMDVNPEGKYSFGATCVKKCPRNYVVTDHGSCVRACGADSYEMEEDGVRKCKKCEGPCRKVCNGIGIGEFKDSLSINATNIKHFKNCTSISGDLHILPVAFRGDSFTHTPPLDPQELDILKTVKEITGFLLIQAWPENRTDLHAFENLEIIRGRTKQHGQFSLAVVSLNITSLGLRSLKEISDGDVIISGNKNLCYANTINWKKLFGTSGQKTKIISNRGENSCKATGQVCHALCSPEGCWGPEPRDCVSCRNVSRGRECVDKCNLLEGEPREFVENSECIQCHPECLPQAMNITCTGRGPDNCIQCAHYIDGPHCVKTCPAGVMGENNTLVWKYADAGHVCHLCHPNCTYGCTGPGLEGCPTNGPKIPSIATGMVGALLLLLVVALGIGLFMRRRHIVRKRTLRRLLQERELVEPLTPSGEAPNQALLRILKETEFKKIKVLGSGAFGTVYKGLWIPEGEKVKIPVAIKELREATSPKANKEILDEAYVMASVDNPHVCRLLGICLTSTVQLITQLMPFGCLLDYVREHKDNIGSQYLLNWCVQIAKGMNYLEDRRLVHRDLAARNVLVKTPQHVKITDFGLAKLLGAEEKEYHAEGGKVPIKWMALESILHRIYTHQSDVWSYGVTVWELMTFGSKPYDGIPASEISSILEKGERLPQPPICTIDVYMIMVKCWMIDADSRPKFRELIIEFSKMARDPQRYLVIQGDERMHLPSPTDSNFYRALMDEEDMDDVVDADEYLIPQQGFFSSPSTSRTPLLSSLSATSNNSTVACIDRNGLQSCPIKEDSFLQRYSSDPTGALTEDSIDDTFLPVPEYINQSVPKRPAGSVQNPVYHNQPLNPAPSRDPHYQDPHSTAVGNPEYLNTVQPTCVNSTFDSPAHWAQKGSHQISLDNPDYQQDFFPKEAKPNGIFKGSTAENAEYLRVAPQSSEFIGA

Row | Compound | IC50 (A-431) | IC50 (A549) | IC50 [1]
1 | COc1cc(O)c2c(=O)n(-c3cccc(C(N)=O)c3)ccc2c1 | 15.2 µM | 24.8 µM | 
2 | COc1cc(OC)c2c(=O)n(-c3ccc(F)c(Cl)c3)ccc2c1 | 3.95 µM | 17.8 µM | 5490 nM
3 | COc1cc(OC)c2c(=O)n(-c3cccc(F)c3)ccc2c1 | 4.17 µM | 15.2 µM | 
4 | COc1cc(OC)c2c(=O)n(-c3cccc(C(N)=O)c3)ccc2c1 | 28.2 µM | 31.3 µM | 
5 | C#Cc1cccc(-n2ccc3cc(OC)cc(O)c3c2=O)c1 | 4.44 µM | 15.9 µM | 3060 nM
6 | COc1cc2c(c(OC)c1)C(=O)N(c1cccc(C(=O)N3CCCCC3)c1)CC2 | 10.8 µM | 23.4 µM | 1230 nM
7 | COc1cc(OC)c2c(=O)n(-c3ccc(F)c(F)c3)ccc2c1 | 3.79 µM |  | 
8 | C#Cc1cccc(-n2ccc3cc(OC)cc(OC)c3c2=O)c1 | 7.13 µM | 25.2 µM | 3510 nM
9 | COc1cc(OC)c2c(=O)n(-c3cccc(C(F)(F)F)c3)ccc2c1 | 14.8 µM | 23.3 µM | 
10 | COc1cc(O)c2c(=O)n(-c3cccc(C(=O)N4CCCCC4)c3)ccc2c1NC(=O)Nc1ccc(C(=O)N2CCN(C)CC2)cc1 | 19.5 µM | > 100 µM | 
11 | C=CC(=O)Nc1c(OC)cc(O)c2c(=O)n(-c3cccc(C(=O)N4CCCCC4)c3)ccc12 | 5.3 µM | 14.7 µM | 
12 | C=CC(=O)Nc1c(OC)cc(OC)c2c(=O)n(-c3cccc(C(=O)N4CCCCC4)c3)ccc12 |  | 14.7 µM | 
13 | COc1cc(O)c2c(=O)n(Cc3ccccc3)ccc2c1 | 8.29 µM |  | 
14 | COc1cc(O)c2c(=O)n(-c3ccccc3)ccc2c1 |  | 27.9 µM | 
15 | COc1cc(O)c2c(=O)n(-c3cccc(C(=O)N4CCCCC4)c3)ccc2c1NC(=O)CCN1CCOCC1 | 11.4 µM | 13.1 µM | 
16 | COc1cc(OC)c2c(=O)n(Cc3ccccc3)ccc2c1 | 3.88 µM |  | 
17 | COc1cc(OC)c2c(=O)n(-c3ccccc3)ccc2c1 | 5.35 µM | 44.5 µM | 
18 | COc1cc(OC)c2c(=O)n(-c3cccc(C(=O)N4CCCCC4)c3)ccc2c1 | 15.3 µM | 18.6 µM | 2120 nM
19 | COc1cc(O)c2c(c1)CCN(c1cccc(C(=O)N3CCCCC3)c1)C2=O | 5.32 µM | 13.2 µM | 1180 nM
20 | COc1cc(O)c2c(=O)n(-c3cccc(C(=O)N4CCCCC4)c3)ccc2c1 | 2.25 µM | 14.2 µM | 1380 nM
